This is an account of results in ChEMBL document CHEMBL4411331, “6-Amino-3-methylpyrimidinones as Potent, Selective, and Orally Efficacious SHP2 Inhibitors” (J Med Chem, 2019).

In brackets after ≈: the same amount, converted by molar mass.

Data set [1] in a line: Apparent permeability across apical to basolateral side in human Caco2 cells. In kind it is ADME, cell-based. The conditions noted are these: Caco-2. (In general: Caco-2 cells form a polarised layer with tight junctions and transporters.)
Data set [2] can be described thus: Intrinsic clearance in rat liver microsomes. In kind it is ADME, Microsome. The note with it: read-out: CLH. In general terms: Microsomes from liver hold many membrane-bound enzymes, among them those of drug oxidation.
The nature of data set [3]: Half life in rat liver microsomes. In kind it is ADME, Microsome.
Data set [4] is described as follows: Dose normalized AUC in rat at 1 mg/kg, po. In kind it is ADME, organism-based. The conditions noted are these: in vivo.
Data set [5] can be described thus: Oral bioavailability in rat at 1 mg/kg. In kind it is ADME, organism-based. The note with it: in vivo.
Data set [6] in a line: Intrinsic clearance in mouse liver microsomes. In kind it is ADME, Microsome. The note with it: read-out: CLH.
Data set [7] is described as follows: Half life in mouse liver microsomes. In kind it is ADME, Microsome.
The nature of data set [8]: Aqueous solubility of the compound in 6.8 pH buffer. In kind it is physicochemical. The conditions noted are these: pH 6.8 buffer.
A short description of data set [9]: Drug uptake in human Detroit 562 cells xenografted NU/NU mouse at 20 to 80 mg/kg, po BID. The conditions noted are these: in vivo. In kind it is ADME, organism-based. The procedure, abridged: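 Detroit-562 xenografts (5 x 10^5 cells subcutaneously in 50% matrigel/HBSS) were grown in female athymic NU/NU mice. At about 300 mm3 the mice were dosed by oral gavage, with 0.5% methylcellulose/0.1% Tween 80 as the vehicle control. Mice were euthanized at set times, and plasma and tumor fragments were collected for compound concentration.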
Background: A xenograft is tissue or cells of one species grown in another, often human tumour cells in immunodeficient mice.

Data set [10] is described as follows: Clearance in rat. The conditions noted are these: in vivo. In kind it is ADME.
The nature of data set [11]: Half life in rat. The note with it: in vivo. In kind it is ADME.
Data set [12] is described as follows: Permeability in human Caco2 cells. In kind it is ADME, cell-based. The conditions noted are these: Caco-2, read-out: permeability.
A short description of data set [13]: Oral bioavailability in rat at 6 mg/kg. In kind it is ADME, organism-based. The note with it: in vivo.
Data set [14] can be described thus: Dose normalized AUC in rat at 6 mg/kg, po. In kind it is ADME, organism-based. The conditions noted are these: in vivo.

The Papp A→B is the apparent permeability from the apical to the basolateral side of a cell layer. By half-life is commonly meant how long it takes for the measured level to halve. Read a high half-life as slow loss. As a reminder, the bioavailability is dose-corrected exposure relative to a reference, in per cent. For orientation: solubility means the concentration that dissolves in the medium under given conditions. Read a low solubility as a poorly soluble substance. The clearance is the volume of plasma or blood freed of the substance per unit of time. Consider `C[C@@H]1OCC2(CCN(c3nc(N)c(Sc4cccnc4C(F)(F)F)c(=O)n3C)CC2)[C@@H]1N`, for which the Papp A→B in data set [1] was 1.02 ×10⁻⁶ cm/s. The microsomal CLint in data set [2] and in data set [6] was 7.9 to 11.1 µL/min/mg in each case. The values for the half-life in [3], in [7] and in [11] were above 2 h, above 2 h and 10.9 h, respectively. Further, the AUC/dose in data set [4] turned out to be 0.45 µM·h. This molecule also showed a bioavailability in data set [5] of 29%. In [8], this molecule came in with a solubility of 980 µM (≈ 461 µg/mL). In data set [9], the Drug uptake entry is given as “Dose-dependent effect”. The molecule further yielded a clearance in data set [10] of 21 mL/min/kg.
Turning to `Cn1c(N2CCC(C)(CN)CC2)nc(N)c(Sc2cccc(Cl)c2Cl)c1=O`, the Papp in data set [12] was found to be 2.5 ×10⁻⁶ cm/s. In addition, the solubility in [8] is 250 µM (≈ 107 µg/mL).
In the case of `C[C@@H]1OCC2(CCN(c3nc(N)c(Sc4cccc(Cl)c4Cl)c(=O)n3C)CC2)[C@@H]1N`, the Papp A→B in [1] came out at 6.8 ×10⁻⁶ cm/s. For the same molecule, the microsomal CLint in data set [2] came out at 39.3 µL/min/mg. This molecule registered a half-life in data set [3] of 0.617 h. The molecule also returned an AUC/dose in [4] of 0.95 µM·h. The bioavailability in [5] was found to be 38%.
In the case of `C[C@H]1C[C@@H](N)C2(CCN(c3nc(N)c(Sc4cccnc4C(F)(F)F)c(=O)n3C)CC2)C1`, in data set [1], the Papp A→B is below 0.5 ×10⁻⁶ cm/s. The microsomal CLint in data set [2] amounted to 3.4 µL/min/mg. For the same molecule, the half-life in data set [3] was 6.6 h. In addition, the bioavailability in [13] came out at 1%. Moreover, the AUC/dose in data set [14] came to 0.03 µM·h.
